Assay outcomes from PubChem BioAssay.
ROMK primary – modulates human ROMK potassium channel activity; P48048; Tet-inducible ROMK, thallium flux fluorescence; actives lie on both sides; B-score at 10 µM; 130,000 tested, 2% active;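 active means signal ratio slope over the read window, or its plate-corrected B-score, at least 3 SD from the plate mean, either direction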;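 further: B-score of the F/F0 ratio slope over 7 to 12 s after thallium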
Target sequence (P48048 whole entry, looked up): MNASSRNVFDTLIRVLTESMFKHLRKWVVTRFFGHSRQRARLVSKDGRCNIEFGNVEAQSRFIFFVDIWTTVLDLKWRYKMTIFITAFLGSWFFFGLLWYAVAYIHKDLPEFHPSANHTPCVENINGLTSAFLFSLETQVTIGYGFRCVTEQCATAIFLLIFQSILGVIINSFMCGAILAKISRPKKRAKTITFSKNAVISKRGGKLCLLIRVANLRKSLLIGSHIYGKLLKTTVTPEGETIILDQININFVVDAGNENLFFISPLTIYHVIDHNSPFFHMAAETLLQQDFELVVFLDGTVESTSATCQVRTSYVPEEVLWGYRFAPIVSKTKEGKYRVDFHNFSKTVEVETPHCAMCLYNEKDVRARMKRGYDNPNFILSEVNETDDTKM
Calb biofilm kill – mixtures killing C. albicans biofilm | C. albicans biofilm persisters + clotrimazole, fluorescence viability; primary screen in compound mixtures of four per well | inhibition, % at 7.6 µM | 120,000 tested, 0.02% active | AID 1242;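 active means inhibition above 30.3% in the primary screen of four-compound pools, then above 30% when the compound was retested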;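 further: compounds exposed to preformed 24 h biofilms for 48 h; 0% = untreated biofilm control and 100% = clotrimazole plus chlorhexidine kill blank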
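Assay system: C. albicans biofilms / Medium: RPMI/MOPS medium, pH 7.0 / Schedule: biofilm formation 24 h, compound exposure 48 h, 37 °C / Measured by: Alamar Blue fluorescence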
ROMK hit retest – confirmation of human ROMK potassium channel modulators. 3,000 tested, 54% active. normalized thallium flux (F/F0 slope) at 10 µM. shares compounds with ROMK primary. ROMK thallium flux, fluorescence ratio; stronger effect = lower value. AID 1917;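 active means Flux at 10 µM at least 3 SD below or above vehicle control mean in one or both replicates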
Active calls of the source: *; ? = inconclusive; . = no result given. The entries come from a sample that favours hits as a whole.

SMILES	ROMK primary	Calb biofilm kill	ROMK hit retest
CC(=O)c1nnn(-c2ccc([N+](=O)[O-])cc2)c1C	0.639	4.0	.
CCOC(=O)CN(C(=O)CNC(=O)c1cccs1)C(C(=O)NC1CCCCC1)c1cccs1 (stereo unspecified)	.	15.7	0.0754
CC1(C)CC(=O)C(C2C3=C(CC(C)(C)CC3=O)Oc3ccccc32)C(=O)C1 (stereo unspecified)	0.00286	16.7	.
CCCCN(C)C(=O)c1nc2ccccn2c1CNCCCn1nnc2ccccc21	0.332	13.1	.
Cc1ccc(C(=O)Nc2ccccc2C(=O)NCc2ccco2)cc1S(=O)(=O)N1CCCCC1	-0.604	.	0.0782
CCC(C)NC(=O)C1CCN(S(=O)(=O)c2cccs2)CC1 (stereo unspecified)	0.0212	.	.
CCOc1cc(C)c(Cl)cc1S(=O)(=O)NC1CC(C)(C)NC(C)(C)C1	-3.66*	13.0	0.0645*
CCOC(CNc1c([N+](=O)[O-])c(=O)n(C)c(=O)n1C)OCC	.	6.6	.
Cc1nc(C/C(=N\N)c2ccc(O)cc2O)cs1	0.359	-0.5	.
Cc1ccc2[nH]c(=O)c(CN(CCCO)C(C)c3nnnn3Cc3ccco3)cc2c1 (stereo unspecified)	0.046	21.6	.
CC(C1CCN(Cc2nc(C3CC3)no2)CC1)N1CCOCC1 (stereo unspecified)	2.06	21.4	.
O=c1nc(-c2ccccc2)cn[nH]1	0.312	.	.
Cc1ccc2cc(C(c3nnnn3C(C)(C)C)N3CCCCCC3)c(=O)[nH]c2c1 (stereo unspecified)	0.465	.	.
CC(C(=O)c1ccc(-c2ccccc2)cc1)[n+]1cccc(NC(=O)c2ccccc2)c1 (stereo unspecified)	-4.9*	10.5	0.0571*
O=C(Oc1ccc(=O)n(-c2ccccc2)n1)c1ccc(F)cc1	-3.83*	6.5	0.0534*
COC(=O)c1c(C)oc2ccc(NS(=O)(=O)c3cccs3)cc12	-4.01*	.	?
CNc1nc(C)c(C(=O)c2ccc(Cl)cc2)s1	-1.7	.	.
CCCCOc1ccc(NC(=O)CCSc2nccn2C)cc1	0.132	2.9	.
CC(C)(O)C#Cc1ccc(C(=O)NCCc2ccc(S(N)(=O)=O)cc2)cc1	0.528	-8.3	.
O=C(Nc1cccnc1)c1cc(-c2ccco2)on1	0.293	.	.
O=C(O)c1ccc2nc3c(nc2c1)-c1ccccc1C3=O	-1.69	17.8	.
Cc1c(C)n(Cc2ccccc2)c2ccc(C(=O)OCCN(C)C)cc12	-3.54*	5.5	0.0592*
COc1cc(CC(=O)Nc2ccc(N3CCOCC3)cc2)cc(OC)c1OC	0.593	3.9	.
Cc1sc2nc(CN3CCCC3)nc(N3CCN(S(=O)(=O)c4cccs4)CC3)c2c1C	-2.52*	.	0.0553*
CC(=O)Nc1ccc(OCCC[n+]2ccccc2)cc1	.	14.0	.
SMILES	ROMK primary	Calb biofilm kill	ROMK hit retest
CCc1ccc(NC(=O)CNC(=O)c2cn(-c3ccccc3OC)c(=O)c3ccccc23)cc1	-0.946	.	.
CC(C)Oc1cccc(C(=O)C2CCCN(C(=O)c3ccnn3C)C2)c1 (stereo unspecified)	-0.069	-2.6	.
CCS(=O)(=O)c1ccc2oc(SCC(=O)NCCc3ccc(F)cc3)nc2c1	.	11.0	.
O=S(=O)(c1ccccc1)c1nc(-c2ccco2)oc1N1CCCCCC1	-2.76*	.	0.0716
Cc1nn(C)c(Oc2ccccc2)c1CCNC(=O)CCl	0.93	11.1	.
COc1cccc(C(=O)Nc2cnn(C(C)C)c2)c1	0.0182	34.8	.
